Reference: ChEMBL document CHEMBL1121608, “Modification of the 5' position of purine nucleosides. 2. Synthesis and some cardiovascular properties of adenosine-5'-(N-substituted)carboxamides” (J Med Chem, 1980)

What was measured:
Canis familiaris [1] = assay: tested for the percent increase in heart rate (HR) in open chest anesthetized dog at intravenous dosage of 1 mg/kg; format: functional, Canis lupus familiaris
Canis familiaris [2] = assay: Total time in minutes elapsed from the initiation of the change until return to the pretest value of heart rate in coronary sinus of anesthetized dog at intravenous dosage of 1 mg/kg; format: functional, Canis lupus familiaris
Canis familiaris [3] = assay: Total time in minutes elapsed from the initiation of the change until return to the pretest value of blood pressure in coronary sinus of anesthetized dog at intravenous dosage of 1 mg/kg; format: functional, Canis lupus familiaris
Canis familiaris [4] = assay: Total time in minutes elapsed from the initiation of the change until return to the pretest value of oxygen partial pressure in coronary sinus of anesthetized dog at intravenous dosage of 1 mg/kg; format: functional, Canis lupus familiaris
Summary of the method: (§1)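 Open-chest anesthetized dogs given compound by intravenous injection. Coronary sinus PO2 was monitored, and duration was the total time in minutes from the onset of the change until return to the pretest value.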

Mus musculus [5] = assay: Tested for the lethal dose in mice after administration intraperitoneally; format: functional; conditions: ip
Summary of the method: (§2)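 Male and female mice, three per dose group, were given the compound by the stated route in increments of 0.5 log doses. The LD50 was estimated as an approximate value.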

Canis familiaris [6] = assay: tested for percent increase in coronary sinus partial pressure of oxygen (PO2) in open chest anesthetized dog at intravenous dosage of 1 mg/kg; format: functional, Canis lupus familiaris
Mus musculus [7] = assay: Tested for the lethal dose in mice after administration perorally; format: functional; conditions: po; summary of the method: as §2
Canis familiaris [8] = assay: tested for the percent increase in aortic blood pressure (BP) in open chest anesthetized dog at intravenous dosage of 1 mg/kg; format: functional, Canis lupus familiaris, Artery
Summary of the method: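 Open-chest anesthetized dogs received intravenous doses. Aortic blood pressure was recorded as the change from control.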

Canis familiaris [9] = assay: Total time in minutes elapsed from the initiation of the change until return to the pretest value of blood pressure in coronary sinus of anesthetized dog at intravenous dosage of 5 mg/kg; format: functional, Canis lupus familiaris
Canis familiaris [10] = assay: Tested for the percent increase in coronary sinus partial pressure of oxygen (PO2) in open chest anesthetized dog at intravenous dosage of 5.00 mg/kg; format: functional, Canis lupus familiaris
Canis familiaris [11] = assay: Tested for the percent increase in aortic blood pressure (BP) in open chest anesthetized dog at intravenous dosage of 1.00 mg/kg; format: functional, Canis lupus familiaris, Artery
Summary of the method: (§3)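 Open-chest anesthetized dogs, compound given iv at the stated dose. Aortic blood pressure is reported as the change from the control (pre-dose) value. Other set-up follows the group's earlier cardiovascular protocol.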

Canis familiaris [12] = assay: Total time in minutes elapsed from the initiation of the change until return to the pretest value of heart rate in coronary sinus of anesthetized dog at intravenous dosage of 5 mg/kg; format: functional, Canis lupus familiaris
[13] = Lethal dose in mice after intraperitoneal administration; format: toxicity, organism-based; conditions: mouse, in vivo, ip; summary of the method: as §2
Canis familiaris [14] = assay: Total time in minutes elapsed from the initiation of the change until return to the pretest value of oxygen partial pressure in coronary sinus of anesthetized dog at intravenous dosage of 5 mg/kg; format: functional, Canis lupus familiaris; summary of the method: as §1
Canis familiaris [15] = assay: Tested for percent increase in coronary sinus partial pressure of oxygen (PO2) in open chest anesthetized dog at intravenous dosage of 1.00 mg/kg; format: functional, Canis lupus familiaris
[16] = Lethal dose in mice after peroral administration; format: toxicity, organism-based; conditions: mouse, in vivo, po; summary of the method: as §2
Canis familiaris [17] = assay: Tested for the percent increase in coronary sinus partial pressure of oxygen (PO2) in open chest anesthetized dog at intravenous dosage of 1.00 mg/kg; format: functional, Canis lupus familiaris
Canis familiaris [18] = assay: Tested for the percent increase in aortic blood pressure (BP) in open chest anesthetized dog at intravenous dosage of 0.10 mg/kg; format: functional, Canis lupus familiaris, Artery; conditions: dose 0.1 mg/kg; summary of the method: as §3
Canis familiaris [19] = assay: Total time in minutes elapsed from the initiation of the change until return to the pretest value of oxygen partial pressure in coronary sinus of anesthetized dog at intravenous dosage of 0.1 mg/kg; format: functional, Canis lupus familiaris
Canis familiaris [20] = assay: Tested for percent increase in coronary sinus partial pressure of oxygen (PO2) in open chest anesthetized dog at intravenous dosage of 0.10 mg/kg; format: functional, Canis lupus familiaris; conditions: dose 0.1 mg/kg
Canis familiaris [21] = assay: Total time in minutes elapsed from the initiation of the change until return to the pretest value of blood pressure in coronary sinus of anesthetized dog at intravenous dosage of 0.1 mg/kg; format: functional, Canis lupus familiaris
Canis familiaris [22] = assay: Total time in minutes elapsed from the initiation of the change until return to the pretest value of heart rate in coronary sinus of anesthetized dog at intravenous dosage of 0.1 mg/kg; format: functional, Canis lupus familiaris
Canis familiaris [23] = assay: tested for the percent increase in heart rate (HR) in open chest anesthetized dog at intravenous dosage of 0.10 mg/kg; format: functional, Canis lupus familiaris; conditions: dose 0.1 mg/kg
Canis familiaris [24] = assay: Total time in minutes elapsed from the initiation of the change until return to the pretest value of oxygen partial pressure in coronary sinus of anesthetized dog at intravenous dosage of 0.10 mg/kg; format: functional, Canis lupus familiaris; conditions: dose 0.1 mg/kg
Canis familiaris [25] = assay: Total time in minutes elapsed from the initiation of the change until return to the pretest value of oxygen partial pressure in coronary sinus of anesthetized dog at intravenous dosage of 0.01 mg/kg; format: functional, Canis lupus familiaris
Canis familiaris [26] = assay: Total time in minutes elapsed from the initiation of the change until return to the pretest value of blood pressure in coronary sinus of anesthetized dog at intravenous dosage of 0.01 mg/kg; format: functional, Canis lupus familiaris
Canis familiaris [27] = assay: Tested for percent increase in coronary sinus partial pressure of oxygen (PO2) in open chest anesthetized dog at intravenous dosage of 0.01 mg/kg; format: functional, Canis lupus familiaris
Canis familiaris [28] = assay: Total time in minutes elapsed from the initiation of the change until return to the pretest value of blood pressure in coronary sinus of anesthetized dog at intravenous dosage of 0.10 mg/kg; format: functional, Canis lupus familiaris; conditions: dose 0.1 mg/kg
Summary of the method: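 Open-chest anesthetized dogs were given the compound intravenously. Duration is the total minutes from the start of the change until return to the pretest value. Blood pressure was recorded as change from control.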

Canis familiaris [29] = assay: Tested for the percent increase in coronary sinus partial pressure of oxygen (PO2) in open chest anesthetized dog at intravenous dosage of 0.10 mg/kg; format: functional, Canis lupus familiaris; conditions: dose 0.1 mg/kg
Canis familiaris [30] = assay: Total time in minutes elapsed from the initiation of the change until return to the pretest value of heart rate in coronary sinus of anesthetized dog at intravenous dosage of 0.01 mg/kg; format: functional, Canis lupus familiaris
Canis familiaris [31] = assay: Total time in minutes elapsed from the initiation of the change until return to the pretest value of oxygen partial pressure in coronary sinus of anesthetized dog at intravenous dosage of 2 mg/kg; format: functional, Canis lupus familiaris; summary of the method: as §1
Canis familiaris [32] = assay: Total time in minutes elapsed from the initiation of the change until return to the pretest value of heart rate in coronary sinus of anesthetized dog at intravenous dosage of 2 mg/kg; format: functional, Canis lupus familiaris
Canis familiaris [33] = assay: Tested for the percent increase in aortic blood pressure (BP) in open chest anesthetized dog at intravenous dosage of 2.00 mg/kg; format: functional, Canis lupus familiaris, Artery; summary of the method: as §3
Canis familiaris [34] = assay: Total time in minutes elapsed from the initiation of the change until return to the pretest value of blood pressure in coronary sinus of anesthetized dog at intravenous dosage of 2 mg/kg; format: functional, Canis lupus familiaris
Canis familiaris [35] = assay: Tested for percent increase in coronary sinus partial pressure of oxygen (PO2) in open chest anesthetized dog at intravenous dosage of 2.00 mg/kg; format: functional, Canis lupus familiaris
Canis familiaris [36] = assay: Tested for the percent increase in aortic blood pressure (BP) in open chest anesthetized dog at intravenous dosage of 0.01 mg/kg; format: functional, Canis lupus familiaris, Artery; summary of the method: as §3
Canis familiaris [37] = assay: Total time in minutes elapsed from the initiation of the change until return to the pretest value of heart rate in coronary sinus of anesthetized dog at intravenous dosage of 0.001 mg/kg; format: functional, Canis lupus familiaris

`Nc1ncnc2c1ncn2C1O[C@H](C(=O)NCc2ccccc2)[C@@H](O)[C@H]1O` (stereo not given in full) gave an HR (Canis familiaris [1]) of 13%, a Duration (Canis familiaris [2]) of 24 min and a Duration (Canis familiaris [3]) of 60 min. It also gave a Duration (Canis familiaris [4]) of 60 min, an LD50 (Mus musculus [5]) of 200 mg/kg and a PO2 (Canis familiaris [6]) of 48%. For the same compound, the LD50 (Mus musculus [7]) was greater than 1000 mg/kg and the BP (Canis familiaris [8]) was 5 mmHg.

In the case of `Nc1ncnc2c1ncn2C1O[C@H](C(=O)NCCc2ccccc2)[C@@H](O)[C@H]1O` (stereo not given in full), the Duration (Canis familiaris [2]) was 18 min, the Duration (Canis familiaris [9]) was 60 min and the Duration (Canis familiaris [3]) was 1 min. The Duration (Canis familiaris [4]) was 25 min, the PO2 (Canis familiaris [10]) was 44% and the BP (Canis familiaris [11]) was 11%. For the same compound, the Duration (Canis familiaris [12]) was 6 min, the LD50 [13] was 500 mg/kg and the Duration (Canis familiaris [14]) was 60 min. It also gave a PO2 (Canis familiaris [15]) of 9% and an LD50 [16] greater than 1000 mg/kg.

`C#CCNC(=O)[C@H]1OC(n2cnc3c(N)ncnc32)[C@H](O)[C@@H]1O` (stereo not given in full) showed a Duration (Canis familiaris [2]) of 82 min, a PO2 (Canis familiaris [17]) of 133% and a Duration (Canis familiaris [3]) of 180 min. It also gave a Duration (Canis familiaris [4]) of 180 min, a BP (Canis familiaris [18]) of 5% and a BP (Canis familiaris [11]) of 40%. It also gave a Duration (Canis familiaris [19]) of 70 min, a PO2 (Canis familiaris [20]) of 50% and a Duration (Canis familiaris [21]) of 70 min. For the same compound, the LD50 [13] was 200 mg/kg, the Duration (Canis familiaris [22]) was 60 min and the HR (Canis familiaris [23]) was 13%. The LD50 [16] was greater than 1000 mg/kg.

With `Nc1ncnc2c1ncn2C1O[C@H](C(=O)NCCO)[C@@H](O)[C@H]1O` (stereo not given in full) the Duration (Canis familiaris [24]) was 240 min, the Duration (Canis familiaris [25]) was 90 min and the Duration (Canis familiaris [26]) was 90 min. It also gave a PO2 (Canis familiaris [27]) of 75%, a Duration (Canis familiaris [28]) of 240 min and an LD50 [13] of 2 mg/kg. For the same compound, the Duration (Canis familiaris [22]) was 15 min, the PO2 (Canis familiaris [29]) was 163% and the Duration (Canis familiaris [30]) was 42 min. It also gave an LD50 [16] of 5 mg/kg.

`Nc1ncnc2c1ncn2[C@@H]1O[C@H](CO)[C@@H](O)[C@H]1O` [ADENOSINE] showed a Duration (Canis familiaris [31]) of 2 min, a Duration (Canis familiaris [32]) of 4 min and a BP (Canis familiaris [33]) of 60 mmHg. The Duration (Canis familiaris [34]) was 2 min and the PO2 (Canis familiaris [35]) was 200%.

In the case of `CONC(=O)[C@H]1O[C@@H](n2cnc3c(N)ncnc32)[C@H](O)[C@@H]1O`, the BP (Canis familiaris [36]) was 9%, the Duration (Canis familiaris [25]) was 60 min and the Duration (Canis familiaris [26]) was 41 min. It also gave a BP (Canis familiaris [18]) of 39%, a PO2 (Canis familiaris [27]) of 157% and a Duration (Canis familiaris [19]) of 90 min. The Duration (Canis familiaris [21]) was 90 min, the LD50 [13] was 20 mg/kg and the Duration (Canis familiaris [22]) was 10 min. The PO2 (Canis familiaris [29]) was 143%, the Duration (Canis familiaris [30]) was 60 min and the HR (Canis familiaris [23]) was 2%. For the same compound, the LD50 [16] was 50 mg/kg.

In the case of `Nc1c2ncn(C3O[C@H](C(=O)NC4CC4)[C@@H](O)[C@H]3O)c2nc[n+]1[O-]` (stereo not given in full), the Duration (Canis familiaris [37]) was 60 min, the BP (Canis familiaris [36]) was 15% and the Duration (Canis familiaris [25]) was 75 min. For the same compound, the Duration (Canis familiaris [26]) was 60 min and the PO2 (Canis familiaris [27]) was 66%.
